The text below walks through data of publication PMC9719863 (Molecular Metabolism, 2022).

One series addresses T1, hGIPR (Homo sapiens, UniProt P48546).
T1 sequence (P48546 22-466): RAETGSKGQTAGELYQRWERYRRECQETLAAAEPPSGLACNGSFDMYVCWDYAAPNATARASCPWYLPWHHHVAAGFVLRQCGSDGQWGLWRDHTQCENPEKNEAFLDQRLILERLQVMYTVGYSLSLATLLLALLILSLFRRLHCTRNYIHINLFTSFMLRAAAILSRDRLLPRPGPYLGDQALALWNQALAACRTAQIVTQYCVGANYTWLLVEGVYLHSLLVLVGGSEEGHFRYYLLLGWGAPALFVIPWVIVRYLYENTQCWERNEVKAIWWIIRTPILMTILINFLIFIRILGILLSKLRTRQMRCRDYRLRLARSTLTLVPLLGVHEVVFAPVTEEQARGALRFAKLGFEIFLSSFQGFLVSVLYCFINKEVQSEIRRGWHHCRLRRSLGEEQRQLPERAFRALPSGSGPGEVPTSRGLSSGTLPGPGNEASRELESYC
Description: cAMP CRE-luciferase assay in BHK cells expressing GIPR. The following applies: agonist mode, without native ligand. Format: cell-based.

The target in a further series is T2, mGIPR (Mus musculus, UniProt Q0P543).
T2 sequence (Q0P543 19-460): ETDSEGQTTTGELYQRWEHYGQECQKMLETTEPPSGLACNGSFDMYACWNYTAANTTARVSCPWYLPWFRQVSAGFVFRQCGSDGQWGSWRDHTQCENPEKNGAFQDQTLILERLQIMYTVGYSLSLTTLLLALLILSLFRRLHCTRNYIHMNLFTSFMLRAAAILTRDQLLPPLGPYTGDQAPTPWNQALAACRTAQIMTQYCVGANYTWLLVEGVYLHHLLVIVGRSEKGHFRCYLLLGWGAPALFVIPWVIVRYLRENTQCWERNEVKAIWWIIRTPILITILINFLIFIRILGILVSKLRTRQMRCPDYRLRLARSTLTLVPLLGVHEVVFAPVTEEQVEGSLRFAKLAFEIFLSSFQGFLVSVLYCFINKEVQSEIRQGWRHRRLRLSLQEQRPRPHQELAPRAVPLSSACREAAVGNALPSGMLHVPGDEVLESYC
Described as above. The series is classed as cell-based.

In a further series the target is hGLP-1R (Homo sapiens, UniProt P43220). Description: cAMP CRE-luciferase assay in BHK cells expressing GLP-1R. The series is classed as cell-based. Summed up:
(§1)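 Stably transfected BHK cells carried receptor plus CRE-firefly luciferase reporter, seeded 5,000/well overnight, then DPBS-washed. 12-point dilutions in DMEM (no phenol red), 10 mM HEPES, 1% ovalbumin, 0.1% Pluronic F-68, ± EC80 native ligand (antagonist mode), 3 h, 37 °C. Luminescence read after SteadyLite, 30 min RT. EC50/IC50 by nonlinear regression of log concentration vs response; duplicate experiment.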

The next series deals with T3, mGLP-1R (Mus musculus, UniProt O35659).
T3 sequence (O35659 22-463): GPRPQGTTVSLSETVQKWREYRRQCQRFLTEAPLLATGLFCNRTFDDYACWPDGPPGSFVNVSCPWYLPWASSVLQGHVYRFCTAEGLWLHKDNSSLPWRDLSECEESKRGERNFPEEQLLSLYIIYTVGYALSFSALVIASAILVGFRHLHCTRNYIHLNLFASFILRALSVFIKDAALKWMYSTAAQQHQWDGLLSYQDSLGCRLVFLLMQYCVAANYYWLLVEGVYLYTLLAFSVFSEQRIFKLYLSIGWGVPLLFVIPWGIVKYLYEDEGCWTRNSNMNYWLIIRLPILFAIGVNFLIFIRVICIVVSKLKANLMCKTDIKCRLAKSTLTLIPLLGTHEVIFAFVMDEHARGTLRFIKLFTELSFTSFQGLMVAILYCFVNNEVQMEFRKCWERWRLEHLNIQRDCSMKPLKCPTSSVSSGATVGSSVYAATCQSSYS
Description: cAMP CRE-luciferase assay in BHK cells expressing GLP-1R. Format: cell-based. The following applies: antagonist mode, compared with hGLP-1R. Summed up: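 Stably transfected BHK cells with receptor and CRE-firefly luciferase reporter, 5,000 cells/well, incubated overnight and washed in DPBS. Exposed 3 h at 37 °C to a 12-point serial dilution of test compound with EC80 native ligand, in DMEM (no phenol red) with 10 mM HEPES, 1% ovalbumin, 0.1% Pluronic F-68.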

In the next series the target is hGcgR (Homo sapiens, UniProt P47871). Description: cAMP CRE-luciferase assay in BHK cells expressing glucagon receptor. The series is classed as cell-based. Summed up: as §1
Chain of hGcgR (P47871 26-477): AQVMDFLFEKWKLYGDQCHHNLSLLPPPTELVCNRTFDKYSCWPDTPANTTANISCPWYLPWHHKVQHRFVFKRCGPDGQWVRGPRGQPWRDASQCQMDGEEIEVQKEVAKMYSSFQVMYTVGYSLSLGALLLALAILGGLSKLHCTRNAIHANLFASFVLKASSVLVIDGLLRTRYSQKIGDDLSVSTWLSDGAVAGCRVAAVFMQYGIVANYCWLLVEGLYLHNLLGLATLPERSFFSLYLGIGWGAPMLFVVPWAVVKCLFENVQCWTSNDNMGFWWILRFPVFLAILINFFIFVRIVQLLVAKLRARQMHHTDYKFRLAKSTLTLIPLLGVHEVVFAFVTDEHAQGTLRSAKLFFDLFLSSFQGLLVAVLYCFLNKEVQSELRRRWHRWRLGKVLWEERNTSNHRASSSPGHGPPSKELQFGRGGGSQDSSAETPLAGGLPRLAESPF
The target in another series is mGcgR (Mus musculus, UniProt Q61606). The description is as above. The series is classed as cell-based. Put shortly: as §1
Chain of mGcgR (Q61606 27-485): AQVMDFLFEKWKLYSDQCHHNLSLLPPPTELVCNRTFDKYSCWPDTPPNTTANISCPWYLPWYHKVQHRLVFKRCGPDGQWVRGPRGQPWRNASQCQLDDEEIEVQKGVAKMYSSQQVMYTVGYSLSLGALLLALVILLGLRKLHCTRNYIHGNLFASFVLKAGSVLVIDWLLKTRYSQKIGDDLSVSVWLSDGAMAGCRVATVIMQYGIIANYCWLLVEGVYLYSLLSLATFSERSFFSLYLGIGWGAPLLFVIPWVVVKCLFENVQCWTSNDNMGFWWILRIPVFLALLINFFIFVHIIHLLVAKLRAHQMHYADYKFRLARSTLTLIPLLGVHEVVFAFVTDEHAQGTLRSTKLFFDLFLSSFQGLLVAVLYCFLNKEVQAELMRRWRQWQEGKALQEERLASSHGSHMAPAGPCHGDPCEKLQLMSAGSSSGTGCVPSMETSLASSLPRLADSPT
A short description of the next series: Pharmacokinetic. Conditions: male, C57BL/6 J, mouse, plasma, sc, 500 nmol/kg. Format: in vivo. Summed up:
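Male C57BL/6J mice fed 58% fat, high-sugar diet ≥16 weeks (61–74 g) received one SC dose of 500 nmol/kg, n = 4. Plasma sampled 5 min to 72 h, methanol-precipitated (14-fold), centrifuged, diluted 3-fold in 0.1% formic acid, and quantified by LC-MS selected ion monitoring against plasma standards (0.5–4000 nM). Parameters derived noncompartmentally with sparse sampling.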

The subject of series [1] is DIO mice. Description: Intraperitoneal glucose tolerance test. Format: in vivo, mouse. Conditions: IPGTT (Figure 6C,D) and oral glucose tolerance test (Supplemental figure 3). Put shortly: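 Male C57BL/6J mice on 58% fat, high-sugar diet for ≥16 weeks, fasted 6 h. Antagonist (500 or 1500 nmol/kg) injected 2 h before glucose; semaglutide 2 nmol/kg injected 1 h before. Glucose 2.5 g/kg (20% solution) given i.p. or by oral gavage. Tail-vein glucose measured from baseline.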

For series [2], the system named is DIO mice. Kind of series: Oral glucose tolerance test. Format: in vivo, mouse. The following applies: high dose (1500 nmol/kg) SC prior to oral gavage of glucose 2.5 g/kg, n = 8 per group. Summed up: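 DIO male C57BL/6J mice (58% fat, high-sugar diet ≥16 weeks), fasted 6 h with water available. Antagonist injected 2 h before oral gavage of 2.5 g/kg glucose (20% solution). Tail-vein blood glucose measured from baseline; glucose integrated AUC derived.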

The test system of another series is DIO male C57BL/6 J mice. Kind of series: Chronic once-daily dosing study on body weight in DIO mice. Format: in vivo, mouse. The following applies: for Percent change in body weight: 27-28 d, n = 8. Put shortly:
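DIO male C57BL/6J mice (58% fat, high-sugar diet, ~12 weeks; >55 g) housed 4/cage at 22 °C on a 12 h light–dark cycle. Groups of n = 8 were normalized for body weight. Test compound was given SC once daily in the light cycle for 28 days, in pH 7.4 vehicle (0.05% polysorbate-80, 50 mM sodium phosphate, 70 mM NaCl). Body weight was taken every other day before dosing, as % change from initial.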

In another series the test system is intact human islets. Description: Human islet perifusion, insulin secretion. The following applies: islets from two human donors, 7 1 uM, 4 technical replicates per donor. The series is classed as cell-based. Put shortly:
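Islets from human donors (purity ≥80%) recovered overnight in RPMI with 6.7 mM glucose and 10% FBS, then used within 4 days. 75 handpicked islets per chamber in KRPH buffer (2.7 mM glucose, pH 7.4). Equilibrated 48 min (1% then 0.1% BSA), then perifused in intervals with 1 uM antagonist in KRPH + 0.1% BSA. Insulin measured by Lumit immunoassay.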

Series [3] relates to DIO mice. Conditions: with the GLP-1R agonist liraglutide; cited from earlier work.

Structures are written as SMILES. *1 amine or outer side, *2 acyl side, *3 side chain or, on linkers, in order; H or OH if unused. Where a SMILES comes first, the peptide text is derived from it. Side-chain parts run from the residue outwards. The star is where a group is joined. γGlu = O=C(O)[C@H](CCC(=O)[*:2])N[*:1]; Palmitoyl = CCCCCCCCCCCCCCCC(=O)*

Chain of hGLP-1R (P43220 24-463): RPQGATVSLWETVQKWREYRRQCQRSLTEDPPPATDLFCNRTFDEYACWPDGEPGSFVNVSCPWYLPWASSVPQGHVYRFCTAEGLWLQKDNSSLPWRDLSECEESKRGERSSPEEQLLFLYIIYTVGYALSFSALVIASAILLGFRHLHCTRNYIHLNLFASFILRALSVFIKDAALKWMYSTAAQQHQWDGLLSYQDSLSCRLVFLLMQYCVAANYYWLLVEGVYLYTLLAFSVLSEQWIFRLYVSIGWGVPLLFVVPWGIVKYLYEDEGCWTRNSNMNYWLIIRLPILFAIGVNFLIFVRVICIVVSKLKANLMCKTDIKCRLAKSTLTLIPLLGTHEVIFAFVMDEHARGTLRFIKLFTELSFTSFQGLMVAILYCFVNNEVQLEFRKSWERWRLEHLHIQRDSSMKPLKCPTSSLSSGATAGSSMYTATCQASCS

A word on the EC50: it is the concentration that produces a half-maximal response. The low end stands for an effect from little substance, the high end for a need for much substance. In general, half-life refers to how long it takes for the measured level to halve. `CCCCCCCCCCCCCCCC(=O)N[C@@H](CCC(=O)NCCCC[C@H](NC(=O)[C@H](Cc1ccc(O)cc1)NC(=O)[C@H](CC(=O)O)NC(=O)[C@H](CO)NC(=O)[C@@H](NC(=O)[C@H](Cc1ccccc1)NC(=O)[C@@H](NC(C)=O)[C@@H](C)O)[C@@H](C)CC)C(=O)N[C@H](C(=O)N[C@@H](C)C(=O)N[C@@H](CC(C)C)C(=O)N[C@@H](CC(=O)O)C(=O)N[C@@H](CCCCN)C(=O)N[C@H](C(=O)N[C@@H](CCCNC(=N)N)C(=O)N[C@@H](CCC(N)=O)C(=O)N[C@@H](CCC(N)=O)C(=O)N[C@@H](CCC(=O)O)C(=O)N[C@@H](Cc1ccccc1)C(=O)N[C@H](C(=O)N[C@@H](CC(N)=O)C(=O)N[C@@H](Cc1c[nH]c2ccccc12)C(=O)N[C@@H](CC(C)C)C(=O)N[C@@H](CC(C)C)C(=O)N[C@@H](C)C(=O)N[C@@H](CCC(N)=O)C(=O)N[C@@H](CCCCN)C(=O)NCC(=O)O)C(C)C)[C@@H](C)CC)[C@@H](C)CC)C(=O)O` [Peptide 7, [Nα-Ac, L14, R18, E21] hGIP(5–31)-K11 (γE-C16)]: the “Agonism at the hGIPR (cAMP production by peptide alone)” value on hGIPR is “negligible cAMP production as agonists”. Also, the “Agonism at the mGIPR (cAMP production by peptide alone)” value at mGIPR (agonist mode, without native ligand) is listed as “negligible cAMP production as agonists”. Besides, on hGLP-1R (agonist mode, Figure 3C), the “Agonism at hGLP-1R (maximal)” value is listed as no more than 20%. On hGLP-1R (antagonist mode), the “% inhibition of native GLP-1 action, hGLP-1R” value amounted to 68%. For the same compound, the “Antagonism at mGLP-1R” value at mGLP-1R is “less antagonism at the mGLP-1R relative to hGLP-1R”. Moreover, the values for the EC50 at hGcgR and on mGcgR were greater than 12 µM and greater than 7 µM, respectively. Further, on mGcgR (antagonist mode vs glucagon), the “Antagonism at mGcgR” value was “no antagonism”. The compound also gave a half-life in the series “Pharmacokinetic” of 8.45 h. Further, in the series on DIO mice [1], the “Effect on semaglutide mediated reductions in blood glucose” value is listed as “did not affect semaglutide mediated reductions in blood glucose”. In addition, the “Glucose control in OGTT (endogenous incretin action)” value in the series on DIO mice [2] is on record as “worsened glucose control”. Also, the “Glucose iAUC in IPGTT on day 26, high dose” value with DIO male C57BL/6 J mice (7 alone 1500 nmol/kg/d, 24 h after compound injection) is recorded as “numeric but insignificant lowering of glucose iAUC”. The figures for the “Percent change in body weight” value in the series on DIO male C57BL/6 J mice (7 at 500 nmol/kg/d SC once daily) and in the series on DIO male C57BL/6 J mice (7 at 1500 nmol/kg/d SC once daily) were “+2.57%” and −2.88%, respectively. The Fasted insulin result in the series with DIO male C57BL/6 J mice (6 h fast on day 27 of treatment, plasma) is “did not modify reduction in fasting insulin levels seen with semaglutide treatment”. Besides, the “Glucose control in IPGTT on day 26” value in the series with DIO male C57BL/6 J mice (24 h after compound injection, semaglutide 2 nmol/kg/d, semaglutide plus 7, 7 alone 500 nmol/kg/d) is reported as “significantly improved glucose control compared to controls”. The “Insulin secretion in response to GIPR antagonist alone (high glucose)” value in the series with intact human islets was “modest and transient, statistically insignificant rise in insulin secretion”.

The term AUC denotes concentration integrated over time. Low values mean less exposure, high ones more exposure. In the case of `CCCCCCCCCCCCCCCC(=O)N[C@@H](CCC(=O)N[C@@H](CCC(=O)NCCCC[C@H](NC(=O)[C@H](CC(=O)O)NC(=O)[C@H](CO)NC(=O)[C@@H](NC(=O)[C@H](Cc1ccccc1)NC(=O)[C@@H](NC(C)=O)[C@@H](C)O)[C@@H](C)CC)C(=O)N[C@@H](CO)C(=O)N[C@H](C(=O)N[C@@H](C)C(=O)N[C@@H](CC(C)C)C(=O)N[C@@H](CC(=O)O)C(=O)N[C@@H](CCCCN)C(=O)N[C@H](C(=O)N[C@@H](CCCNC(=N)N)C(=O)N[C@@H](CCC(N)=O)C(=O)N[C@@H](CCC(N)=O)C(=O)N[C@@H](CCC(=O)O)C(=O)N[C@@H](Cc1ccccc1)C(=O)N[C@H](C(=O)N[C@@H](CC(N)=O)C(=O)N[C@@H](Cc1c[nH]c2ccccc12)C(=O)N[C@@H](CC(C)C)C(=O)N[C@@H](CC(C)C)C(=O)N[C@@H](C)C(=O)N[C@@H](CCC(N)=O)C(=O)N[C@@H](CCCCN)C(=O)NCC(=O)N[C@@H](CCCCN)C(=O)N[C@@H](CCCCN)C(=O)N[C@@H](CC(N)=O)C(=O)N[C@@H](CC(=O)O)C(=O)N[C@@H](Cc1c[nH]c2ccccc12)C(=O)N[C@@H](CCCCN)C(=O)N[C@@H](Cc1c[nH]cn1)C(=O)N[C@@H](CC(N)=O)C(=O)N[C@H](C(=O)N[C@H](C(=O)N[C@@H](CCC(N)=O)C(N)=O)[C@@H](C)O)[C@@H](C)CC)C(C)C)[C@@H](C)CC)[C@@H](C)CC)C(=O)O)C(=O)O` [Peptide 13, [N^α-Ac, L14, R18, E21] hGIP(5–42)-K10 (γEγE-C16)] (Ac-TFISDK([γGlu-γGlu-Palmitoyl])SIALDKIRQQEFVNWLLAQKGKKNDWKHNITQ-NH2), at mGIPR (13 compared with 7), the “Fold less potent at mGIPR than 7 in vitro” value is recorded as roughly 5 fold. For the same compound, in the series “Pharmacokinetic”, the AUC is 21.1 µM·h and the half-life was 1.12 h. Moreover, the “Weight loss when co-administrated with liraglutide” value in the series on DIO mice [3] was “did not improve weight loss”.
